# Measured values: ChEMBL document CHEMBL1153527, “Discovery of a novel series of quinolone and naphthyridine derivatives as potential topoisomerase I inhibitors by scaffold modification” (J Med Chem, 2009)
# pIC50: −log10 of the molar value. Activity calls are given as the source filed them. The rule behind the calls is not given here.
# Assays:
# [1] = biological target: T1, DNA topoisomerase 1 (Homo sapiens) (UniProt P11387); test: Induction of human recombinant topoisomerase 1-mediated cleavage of 32P-labeled linearized pRYG plasmid DNA at 25 uM after 30 mins by agarose gel electrophoresis
# T1 sequence (whole entry): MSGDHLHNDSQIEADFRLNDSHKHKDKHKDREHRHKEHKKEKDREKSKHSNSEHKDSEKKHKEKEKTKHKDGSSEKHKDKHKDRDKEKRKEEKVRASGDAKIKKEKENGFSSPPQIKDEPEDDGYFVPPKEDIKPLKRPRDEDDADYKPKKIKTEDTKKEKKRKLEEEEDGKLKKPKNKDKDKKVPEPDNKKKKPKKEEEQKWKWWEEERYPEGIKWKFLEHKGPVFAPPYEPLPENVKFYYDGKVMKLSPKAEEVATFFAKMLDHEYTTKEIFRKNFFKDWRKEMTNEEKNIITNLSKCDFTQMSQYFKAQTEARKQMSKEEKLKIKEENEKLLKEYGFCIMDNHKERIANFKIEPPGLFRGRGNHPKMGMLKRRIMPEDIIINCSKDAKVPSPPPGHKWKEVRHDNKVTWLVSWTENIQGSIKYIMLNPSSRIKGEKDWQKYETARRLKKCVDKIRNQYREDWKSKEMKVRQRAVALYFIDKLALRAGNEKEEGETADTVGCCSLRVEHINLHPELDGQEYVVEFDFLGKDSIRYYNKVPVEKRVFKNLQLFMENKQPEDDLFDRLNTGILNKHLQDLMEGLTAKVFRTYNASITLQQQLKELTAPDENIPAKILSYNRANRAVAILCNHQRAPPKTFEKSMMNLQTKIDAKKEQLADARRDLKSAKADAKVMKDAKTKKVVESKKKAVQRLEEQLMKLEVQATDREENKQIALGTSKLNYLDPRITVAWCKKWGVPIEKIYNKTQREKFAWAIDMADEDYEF
# Procedure, shortened: (§1)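 Recombinant human Top I was incubated with HindIII-linearised pRYG plasmid, 3'-end-labelled with [α-32P]dCTP by Klenow fill-in (about 100000 cpm per reaction). Reactions were stopped with SDS and proteinase K at 45 °C, alkali-denatured, run on a 1% agarose gel and autoradiographed.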
# [2] = system: HT-29; test: Induction of apoptosis in human HT-29 cells assessed as decrease in accumulation at G0/G1 phase at 1 uM after 48 hrs by flow cytometry; assay type: functional, cell-based
# Procedure, shortened: (§2)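 HT-29 cells were exposed to vehicle or 1, 5 or 10 μM compound for 6, 12, 24 or 48 h. Floating and attached cells were collected, fixed in 70% ethanol and treated with 0.1% Triton X-100. They were stained with PI at 50 μg/mL plus RNaseA at 50 μg/mL for 30 min at room temperature in the dark. FL2 DNA content was read on 10000 cells by flow cytometry. The sub-G1 fraction was taken as apoptotic.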
# [3] = system: MCF7; test: Cytotoxicity against estrogen receptor-positive human MCF7 cells expressing wild type p53 after 48 hrs by SRB assay; assay type: functional, cell-based; details: MCF7, 48 h
# Procedure, shortened: (§3)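 Cell lines came from CCRC, Taiwan. Cells were seeded at about 5 × 10^3 per well and left overnight. They were then given serum-free medium containing 0-10 μM compound (0.08-10 μM serial dilutions) for 48 h at 37 °C. Cells were fixed with TCA (10% final), stained with SRB (0.4% final), and the dye was dissolved in 10 mM Tris with A515 read. IC50 was taken from a fitted log concentration-response curve.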
# [4] = biological target: T1, DNA topoisomerase 1 (Homo sapiens); test: Induction of human topoisomerase 1-mediated chromosomal DNA strand breaks in HT-29 cells at 10 uM after 1 hr by comet assay; assay type: cell-based
# Procedure, shortened: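 HT-29 cells were seeded at 1 × 10^4 per well and attached overnight, then treated for 1 h. Untreated cells served as negative control. Cells in low-melting agarose on precoated slides were lysed at pH 10.5 for 30 min at 4 °C and unwound in 300 mM NaOH/1 mM EDTA (pH >13) for 30 min at 4 °C. Electrophoresis ran 10 min at 16 V, with SYBR Gold staining. Read-out was mean % tail DNA from ≥50 nuclei, duplicates in three independent experiments.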
# [5] = system: HT-29; test: Cytotoxicity against human HT-29 cells expressing p53 mutant after 48 hrs by SRB assay; assay type: functional, cell-based; details: HT-29, 48 h; procedure, shortened: as §3
# [6] = Cytotoxicity against estrogen receptor-negative human […] cells expressing p53 mutant after 48 hrs by SRB assay; assay type: functional, cell-based; procedure, shortened: as §3
# [7] = system: A2780; test: Cytotoxicity against human A2780 cells after 48 hrs by MTT assay; assay type: functional, cell-based; details: A2780, 48 h
# [8] = system: HT-29; test: Induction of apoptosis in human HT-29 cells assessed as morphological changes at 0.25 ug/mL after 24 hrs by immunostaining; assay type: functional, cell-based
# Procedure, shortened: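 SKOV3 and HT-29 cells were treated with 0.25 or 5 μg/mL for 24 h. Cell morphology was assessed by microscopy after fixation in 4% formaldehyde and Hoechst 33342 staining (10 μg/mL), against an untreated control.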
# [9] = system: SK-OV-3; test: Induction of apoptosis in human SKOV3 cells assessed as apoptotic cells at 10 ug/mL after 24 hrs by annexin V/propidium iodide-based flow cytometry; assay type: functional
# Procedure, shortened: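 SKOV-3 or HT-29 cells (1-5 × 10^6 cells/mL) were incubated with 0, 5 or 10 μg/mL compound for 24 h. They were then washed and stained with EGFP-Annexin V/PI and analysed immediately by flow cytometry. Annexin V+/PI− cells were scored as apoptotic; PI-permeant cells were scored as necrotic.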
# [10] = system: Bel-7402; test: Cytotoxicity against human Bel7402 cells after 48 hrs by MTT assay; assay type: functional, cell-based; details: Bel-7402, 48 h
# [11] = system: HT-29; test: Reduction in topoisomerase 1 expression in human HT-29 cells by immunocytochemistry; assay type: functional, cell-based
# Procedure, shortened: (§4)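 HT-29 and SKOV-3 cells were grown on slides and treated with compound at several concentrations, with an untreated control. Cells were fixed and permeabilised, and endogenous peroxidase was quenched with 0.3% H2O2/methanol. After blocking with 10% goat serum, slides were stained with anti-Top I (1:100, 10 h), then biotinylated secondary and avidin-biotin-HRP, and developed with DAB.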
# [12] = system: HT-29; test: Cell cycle distribution in human HT-29 cells assessed as accumulation at S phase upto 10 uM by flow cytometry; assay type: functional; procedure, shortened: as §2
# [13] = system: HT-29; test: Induction of apoptosis in human exponentially growing HT-29 cells; assay type: functional, cell-based; details: TDE = time-dependent effect
# [14] = biological target: T1, DNA topoisomerase 1 (Homo sapiens); test: Induction of human recombinant topoisomerase 1-mediated cleavage of 32P-labeled linearized pRYG plasmid DNA at 2.5 uM after 30 mins by agarose gel electrophoresis; procedure, shortened: as §1
# [15] = system: SK-OV-3; test: Reduction in topoisomerase 1 expression in human SKOV3 cells by immunocytochemistry; assay type: functional, cell-based; procedure, shortened: as §4
# [16] = system: HepG2; test: Cytotoxicity against human HepG2 cells expressing wild type p53 after 48 hrs by SRB assay; assay type: functional, cell-based; details: HepG2, 48 h; procedure, shortened: as §3
# [17] = system: HT-29; test: Cytotoxicity against human HT-29 cells after 48 hrs by MTT assay; assay type: functional, cell-based; details: HT-29, 48 h
# Procedure, shortened: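 Cells were seeded at about 5 × 10^3 per well, then given serum-free medium containing 0-10 μM test compound for 48 h at 37 °C. MTT was added at 0.5 mg/mL final for 4 h at 37 °C. Formazan was dissolved in DMSO and OD570 read. IC50 values (50% cell death) came from a fitted log concentration-response curve.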
# [18] = system: DNA topoisomerase 2 (Bos taurus); test: Inhibition of topoisomerase 2 at 200 uM
smiles,measurement,setting,value
CCn1cc(-c2nc3ccc([N+](=O)[O-])cc3o2)c(=O)c2cc(F)c(N3CCNC(C)C3)c(F)c21 (configuration not stated),Activity,[1],Active
same,Activity,[2],Active
same,GI50,[3],3000 nM
same,pIC50,[3],5.17
same,Activity,[4],48%
same,GI50,[5],1000 nM
same,pIC50,[5],5.26
same,GI50,[6],700 nM
same,pIC50,[6],5.51
same,pIC50,[7],6.70
same,Activity,[8],Active
same,Activity,[9],13.6%
same,pIC50,[10],6.70
same,Activity,[11],Dose-dependent effect
same,Activity,[12],5%
same,Activity,[13],tde
same,Activity,[14],Active
same,Activity,[15],Dose-dependent effect
same,GI50,[16],2800 nM
same,pIC50,[16],5.35
same,IC50,[17],0.37 µg/mL
same,inhibition,[18],inactive
